Measurements from different studies.
Lines come from different studies, so protocols differ. ≈ marks a conversion by molar mass, not a printed value.
Organism: Mycobacterium tuberculosis variant bovis BCG
Read-out: microbial growth

C=CC(c1ccc(-c2ccc3cc(OC)ccc3c2)cc1)n1ccnc1 (stereo not drawn) — MIC50 (BCG): 9.7 µM (≈ 3.3 µg/mL)
c1ccc(COc2ccc(CNCc3cccnc3)cc2)cc1 — MIC (ATCC35734 BCG): > 62.5 µM
C=CC(c1ccc(-c2ccc3c(c2)OCO3)cc1)n1ccnc1 (stereo not drawn) — MIC50 (BCG): 20 µM (≈ 6.09 µg/mL)
Clc1cccc(COc2ccccc2CNCc2ccncc2)c1 — MIC (ATCC35734 BCG): > 62.5 µM
Nc1cnc(C(=O)O)cn1 — IC50 (ATCC35734 BCG; 5 days): 800 µM
Fc1ccc(COc2ccc(CNCc3ccccc3)cc2)cc1 — MIC (ATCC35734 BCG): > 62.5 µM
C=CC(c1ccc(-c2ccc3c(c2)OCO3)cc1F)n1ccnc1 (stereo not drawn) — MIC50 (BCG): > 30 µM
COc1ccc(C=CC(=O)c2ccccc2)cc1OC — MIC (BCG; 7 days): 6.25 µg/mL
CCCNc1cnc(C(=O)O)cn1 — IC50 (ATCC35734 BCG; 5 days): 700 µM
COc1ccc(C=CC(=O)c2ccc([N+](=O)[O-])cc2)cc1OC — MIC (BCG; 7 days): 200 µg/mL
Clc1ccc(COC(Cn2ccnc2)c2ccc(Cl)cc2Cl)cc1 (stereo not drawn) — MIC50 (BCG): 12.7 µM (≈ 4.85 µg/mL)
COc1ccc(C=CC(=O)c2ccc(C)cc2)cc1OC — MIC (BCG; 7 days): 25 µg/mL
C=CC(c1ccc(-c2ccc(OC)c(OC)c2)cc1)n1ccnc1 (stereo not drawn) — MIC50 (BCG): > 100 µM
c1ccc(COc2ccccc2CNCc2ccncc2)cc1 — MIC (ATCC35734 BCG): > 62.5 µM
COc1ccc(C(=O)C=Cc2ccc(OC)c(OC)c2)cc1 — MIC (BCG; 7 days): 50 µg/mL
